Experimental data gathered from unrelated publications.
Protocols differ between the studies behind these lines.
Target: Mitogen-activated protein kinase kinase kinase kinase 2 (MAP4K2, Homo sapiens, UniProt Q12851)
One construct used (Q12851 1-820): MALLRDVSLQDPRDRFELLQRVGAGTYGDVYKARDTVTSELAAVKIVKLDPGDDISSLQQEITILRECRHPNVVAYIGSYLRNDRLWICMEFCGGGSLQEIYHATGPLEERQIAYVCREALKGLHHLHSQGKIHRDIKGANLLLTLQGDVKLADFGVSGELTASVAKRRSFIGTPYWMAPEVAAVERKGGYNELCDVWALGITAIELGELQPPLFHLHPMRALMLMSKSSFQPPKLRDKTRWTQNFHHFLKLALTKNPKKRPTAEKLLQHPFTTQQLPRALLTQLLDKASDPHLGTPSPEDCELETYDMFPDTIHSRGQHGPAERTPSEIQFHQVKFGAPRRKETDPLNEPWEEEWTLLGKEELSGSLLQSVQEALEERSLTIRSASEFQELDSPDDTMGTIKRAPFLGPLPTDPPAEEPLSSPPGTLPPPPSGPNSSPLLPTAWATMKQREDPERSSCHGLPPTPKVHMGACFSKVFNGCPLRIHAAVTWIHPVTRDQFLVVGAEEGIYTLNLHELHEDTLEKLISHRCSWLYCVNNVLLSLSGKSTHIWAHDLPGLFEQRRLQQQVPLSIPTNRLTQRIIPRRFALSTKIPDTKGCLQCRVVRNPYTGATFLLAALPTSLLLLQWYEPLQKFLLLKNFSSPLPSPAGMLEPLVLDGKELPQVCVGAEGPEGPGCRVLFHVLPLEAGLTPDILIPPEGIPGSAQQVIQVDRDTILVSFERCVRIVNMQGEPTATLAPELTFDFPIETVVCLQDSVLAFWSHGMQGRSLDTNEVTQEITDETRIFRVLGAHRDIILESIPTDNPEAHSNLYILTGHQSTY

| Compound | assay | conditions | endpoint | result |
| --- | --- | --- | --- | --- |
| N#CC1(c2ccccn2)CCN(Cc2cc(C(=O)O)c(=O)n3ccccc23)CC1 | cell-free assay, competition with immobilised ligand | 1 µM | remaining binding | 81% |
| O=c1[nH]c2ccccc2n1C1CCN(Cc2ccc(-c3[nH]c4cc5ncnc5cc4nc3-c3ccccc3)cc2)CC1 | cell-free assay | 0.5 µM | remaining signal | 105% |
| Cn1cc(-c2cc(F)cc(N3CCn4c(cc5c4CCCC5)C3=O)c2CO)cc(Nc2ccc(N3CCN(C4COC4)CC3)cn2)c1=O | enzyme activity, inhibitor | 0.1 µM | inhibition | 2% |
| Cn1cncc1[C@@](O)(COc1ccc(C#N)cc1-c1ccc(OC(F)(F)F)cc1)c1ccc(C#N)cc1 | cell-free assay, competition with immobilised ligand | 1 µM | remaining binding | 100% |
| Cc1nn(C)cc1-c1nc2c(N3CCN(Cc4ccc(Cl)cc4)CC3)c(Cl)cnc2[nH]1 | binding, competition with immobilised ligand | 1 µM | remaining binding | 85% |
| COc1ncccc1-c1cnn2ccc(N3CCN(C(=O)OC(C)C)CC3)nc12 | binding, competition with immobilised ligand | 1 µM | remaining binding | 65% |
| CC(C)(C)c1cc(C=C(C#N)C#N)cc(Br)c1O | enzyme activity, inhibitor | 0.5 µM | remaining activity | 113% |
| COc1cc(Nc2ncc(F)c(Nc3ccc4c(n3)NC(=O)C(C)(C)O4)n2)cc(OC)c1OC | binding, competition with immobilised ligand | 10 µM | inhibition | 85% |
| Nc1ncc(-c2nc(N3CCOCC3)nc(N3CCOCC3)n2)c(C(F)F)n1 | binding, competition with immobilised ligand | 10 µM | remaining binding | 78% |
